{"source": "ChEMBL document CHEMBL3867455", "about": "“Accelerating the discovery of antibacterial compounds using pathway-directed whole cell screening” (Bioorg Med Chem, 2016)", "key": {"[1]": {"system": "T1, Teichoic acid D-alanyltransferase (Staphylococcus aureus), Q53662 [S175T]", "T1 sequence (whole entry)": "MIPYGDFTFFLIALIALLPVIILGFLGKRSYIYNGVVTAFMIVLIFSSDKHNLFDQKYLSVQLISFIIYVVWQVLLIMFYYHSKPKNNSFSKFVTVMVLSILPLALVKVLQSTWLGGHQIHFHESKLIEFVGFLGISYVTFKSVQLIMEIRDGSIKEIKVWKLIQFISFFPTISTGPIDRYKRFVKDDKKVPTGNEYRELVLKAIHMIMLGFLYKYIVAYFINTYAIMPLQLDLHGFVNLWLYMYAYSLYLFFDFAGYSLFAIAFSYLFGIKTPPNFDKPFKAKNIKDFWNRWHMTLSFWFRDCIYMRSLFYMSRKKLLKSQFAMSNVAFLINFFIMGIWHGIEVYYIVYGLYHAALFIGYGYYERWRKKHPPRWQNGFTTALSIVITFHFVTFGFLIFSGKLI", "assay": "Inhibition of DltB S175T mutant in Staphylococcus aureus Newman up to 32 ug/ml after 16 to 18 hrs by spectrophotometric analysis", "conditions": "Staphylococcus aureus subsp. aureus str. Newman"}, "[2]": {"system": "T2, Teichoic acid D-alanyltransferase (Staphylococcus aureus), Q53662 [A355E]", "T2 sequence (whole entry)": "T1 sequence (whole entry) with T175S, A355E", "assay": "Inhibition of DltB A355E mutant in Staphylococcus aureus Newman up to 32 ug/ml after 16 to 18 hrs by spectrophotometric analysis", "conditions": "Staphylococcus aureus subsp. aureus str. Newman", "summary_of_the_method": "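Broth-dilution MIC. Overnight cultures of the parent and the resistant mutants (selected in the […] background) were diluted 1:100 and grown in TSB at 30°C to OD600 ~1. They were then normalized to OD600 1 and diluted 1:1000. Compound series were made in DMSO, with 3 µL added to 147 µL of culture for a final 0–32 µg/mL. Plates were held 16–18 h at 30°C and OD600 was read.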"}, "[3]": {"system": "Staphylococcus aureus subsp. aureus str. Newman", "assay": "Inhibition of DltB in Taro deficient Staphylococcus aureus Newman at 5 ug/ml after 16 to 18 hrs", "summary_of_the_method": "(§1)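 S. aureus overnight cultures (Newman WT, Newman ΔtarO, SEJ1 ΔltaS, RN4220 ΔypfP) diluted 1:100 in TSB and grown to OD600 ~1. Cultures were normalized to OD600 1 and diluted 1:1000. A DMSO compound dilution series was added to give final 0–32 µg/mL. Plates were incubated at 30°C for 16–18 h, then growth was read as OD600.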"}, "[4]": {"system": "Staphylococcus aureus subsp. aureus RN4220", "assay": "Inhibition of DltB in ypfP-deficient Staphylococcus aureus RN4220 at 5 ug/ml after 16 to 18 hrs", "summary_of_the_method": "as §1"}, "[5]": {"system": "Staphylococcus aureus subsp. aureus USA300", "assay": "Inhibition of DltB tn::1050 mutant in Staphylococcus aureus USA300 JE2 at 5 ug/ml after 16 to 18 hrs"}, "Staphylococcus aureus [6]": {"system": "Staphylococcus aureus", "assay": "Antibacterial activity against wild type Staphylococcus aureus Newman at 5 ug/ml after 16 to 18 hrs", "type": "functional", "summary_of_the_method": "as §1"}, "Staphylococcus aureus [7]": {"system": "Staphylococcus aureus", "assay": "Inhibition of DltB in ltaS-deficient Staphylococcus aureus SEJ1 at 5 ug/ml after 16 to 18 hrs", "summary_of_the_method": "as §1"}, "[8]": {"assay": "Cytotoxicity against African green monkey Vero cells assessed cell viability at 2.5 uM relative to control", "type": "toxicity, cell-based", "conditions": "chlorocebus sabaeus, read-out: Activity"}, "[9]": {"system": "Staphylococcus aureus subsp. aureus str. Newman", "assay": "Inhibition of DltB in Taro-deficient Staphylococcus aureus Newman at 1 ug/ml after 16 to 18 hrs", "summary_of_the_method": "as §1"}, "[10]": {"assay": "Cytotoxicity against African green monkey Vero cells assessed cell viability at 10 uM relative to control", "type": "toxicity, cell-based", "conditions": "chlorocebus sabaeus, read-out: Activity"}, "[11]": {"system": "Staphylococcus aureus subsp. aureus RN4220", "assay": "Inhibition of DltB in ypfP-deficient Staphylococcus aureus RN4220 at 1 ug/ml after 16 to 18 hrs", "summary_of_the_method": "as §1"}, "[12]": {"system": "Staphylococcus aureus subsp. aureus str. Newman", "assay": "Inhibition of DltB in Staphylococcus aureus Newman assessed as suppression of 14C-D-Ala incorporation into LTA up to 16 ug/ml preincubated for 30 mins followed by 14C-D-Ala addition after 30 mins by PAGE autoradiography", "summary_of_the_method": "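S. aureus Newman overnight culture diluted 1:100 and grown in TSB at 30°C to OD600 0.6. Cells were resuspended in 0.25X TSB pH 6.0 with 200 µg/mL D-cycloserine and compound at 0–16 µg/mL (eight levels), then held 30 min at 30°C, 300 rpm. Cells were then resuspended in the same buffer with compound plus 14C-D-Ala for a further 30 min. Lysates were boiled in SDS buffer and run on 4–20% Tris-glycine PAGE, then autoradiographed for labelled LTA.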"}, "[13]": {"system": "Staphylococcus aureus subsp. aureus USA300", "assay": "Inhibition of DltB tn::1050 mutant in Staphylococcus aureus USA300 JE2 at 1 ug/ml after 16 to 18 hrs"}, "[14]": {"assay": "Cytotoxicity against African green monkey Vero cells assessed cell viability at 5 uM relative to control", "type": "toxicity, cell-based", "conditions": "chlorocebus sabaeus, read-out: Activity"}, "[15]": {"assay": "Cytotoxicity against African green monkey Vero cells assessed cell viability at 1.3 uM relative to control", "type": "toxicity, cell-based", "conditions": "chlorocebus sabaeus, read-out: Activity"}, "Staphylococcus aureus [16]": {"system": "Staphylococcus aureus", "assay": "Inhibition of DltB in ltaS-deficient Staphylococcus aureus SEJ1 at 1 ug/ml after 16 to 18 hrs", "summary_of_the_method": "as §1"}}, "note": "Substitutions are numbered along the chain they refer to. Activity calls are given as the source filed them. No cut-off for these calls is given here."}
{"smiles": "COc1cc(NS(C)(=O)=O)ccc1Nc1c2ccccc2nc2ccccc12", "values": [{"measurement": "MIC", "setting": "[1]", "value": "> 32", "unit": "µg/mL"}, {"measurement": "MIC", "setting": "[2]", "value": 2, "unit": "µg/mL"}, {"measurement": "inhibition", "setting": "[3]", "value": "Active"}, {"measurement": "inhibition", "setting": "[4]", "value": "Active"}, {"measurement": "inhibition", "setting": "[5]", "value": "Active"}, {"measurement": "Activity", "setting": "Staphylococcus aureus [6]", "value": "Active"}, {"measurement": "inhibition", "setting": "Staphylococcus aureus [7]", "value": "Active"}]}
{"smiles": "COc1ccc(-c2csc(NC(=O)/C=C/c3cccs3)n2)c(OC)c1", "values": [{"measurement": "viability at 2.5 µM", "setting": "[8]", "value": 106, "unit": "%"}, {"measurement": "inhibition", "setting": "[9]", "value": "Active"}, {"measurement": "viability at 10 µM", "setting": "[10]", "value": 106, "unit": "%"}, {"measurement": "inhibition", "setting": "[11]", "value": "Active"}, {"measurement": "MIC", "setting": "[1]", "value": 0.5, "unit": "µg/mL"}, {"measurement": "inhibition", "setting": "[12]", "value": "Active"}, {"measurement": "MIC", "setting": "[2]", "value": "> 32", "unit": "µg/mL"}, {"measurement": "inhibition", "setting": "[13]", "value": "Active"}, {"measurement": "viability at 5 µM", "setting": "[14]", "value": 106, "unit": "%"}, {"measurement": "viability at 1.3 µM", "setting": "[15]", "value": 106, "unit": "%"}, {"measurement": "inhibition", "setting": "Staphylococcus aureus [16]", "value": "Active"}]}
